Data reported in ChEMBL document CHEMBL3822361, “Novel 1,6-naphthyridin-2(1H)-ones as potential anticancer agents targeting Hsp90” (Eur J Med Chem, 2016).
Each block holds one compound with its values, some of them ahead of it. Active and inactive are the calls of the source. No cut-off for these calls is given here.

Key:
MDA-MB-468 [1] = assay: Antiproliferative activity against human MDA-MB-468 cells measured after 48 hrs by MTT assay; format: functional, cell-based; details: MDA-MB-468, 48 h
How it was run: (§1)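 Cells grown in DMEM with 2 mM L-glutamine, penicillin/streptomycin and 5% FBS at 37 °C, 5% CO2; seeded 6000/well in 96-well plates, attached 24 h. Compounds added over a concentration range in DMSO (1% final), 48 h. MTT (2.5 mg/mL in PBS) added for 3.5 h, formazan dissolved in DMSO, OD 570 nm. Growth relative to 1% DMSO; IC50 from separate triplicate experiments.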

MCF7 [2] = assay: Antiproliferative activity against human MCF7 cells measured after 48 hrs by MTT assay; format: functional, cell-based; details: MCF7, 48 h; how it was run: as §1
MDA-MB-468 [3] = assay: Induction of apoptosis in human MDA-MB-468 cells assessed as mortality at 10 uM measured after 48 hrs by Annexin V-FITC/propidium iodide staining-based flow cytometry; format: functional; details: MDA-MB-468, 48 h
How it was run: (§2)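 MDA-MB-468 cells seeded in wells, held 24 h at 37 °C in 5% CO2, then exposed to compound in DMSO (1% DMSO final) for 48 h. Floating and trypsinised adherent cells pooled, PBS-washed, stained with annexin V-FITC plus propidium iodide in binding buffer 15 min on ice in the dark. Flow cytometry, ≥10 000 events per sample; annexin V-positive cells scored apoptotic.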

MDA-MB-468 [4] = assay: Effect on cell cycle in human MDA-MB-468 cells assessed as accumulation at subG1-phase at 10 uM measured after 48 hrs by propidium iodide staining-based FACS analysis; format: functional
How it was run: (§3)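 MDA-MB-468 seeded 40,000/well in 24-well plates, 24 h at 37 °C, 5% CO2, then treated 48 h with compounds in DMSO (1% final). Cells trypsinized, washed in PBS, fixed in 70% ethanol, rehydrated in PBS, stained with propidium iodide in PBS. Phase distribution (G1, S, G2/M, polyploid, subG1) read by flow cytometry.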

[5] = target: T1, Heat shock protein HSP90 (Homo sapiens) (UniProt P07900+P08238); assay: Inhibition of HSP90 in human MCF7 cells assessed as Raf-1 protein degradation at 1.5 times IC50 measured after 48 hrs by western blot analysis; format: cell-based
How it was run: (§4)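 Cells seeded in 6-well plates, 24 h at 37 °C, 5% CO2, then exposed 48 h to compound or 17-AAG in DMSO (1% final) or to vehicle. Lysed 2 h on ice in buffer with protease and phosphatase inhibitors, sonicated, protein measured by BCA. Equal protein run on SDS-PAGE, moved to PVDF, primary antibodies overnight at 4 °C, HRP secondary 1 h, ECL chemiluminescence.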

[6] = target: T1, Heat shock protein HSP90 (Homo sapiens); assay: Inhibition of HSP90 in human MCF7 cells assessed as ER-alpha protein degradation at 1.5 times IC50 measured after 48 hrs by western blot analysis; format: cell-based; how it was run: as §4
MCF7 [7] = assay: Effect on actin level in human MCF7 cells at 1.5 times IC50 measured after 48 hrs by western blot analysis; format: cell-based; details: mcf7, 48 h; how it was run: as §4
[8] = target: T1, Heat shock protein HSP90 (Homo sapiens); assay: Inhibition of HSP90 in human MDA-MB-468 cells assessed as Raf-1 protein degradation at 1.5 times IC50 measured after 48 hrs by western blot analysis; format: cell-based; how it was run: as §4
MDA-MB-468 [9] = assay: Effect on actin level in human MDA-MB-468 cells at 1.5 times IC50 measured after 48 hrs by western blot analysis; format: cell-based; details: mda-mb-468, 48 h; how it was run: as §4
MCF7 [10] = assay: Effect on HSP90 level in human MCF7 cells at 1.5 times IC50 measured after 48 hrs by western blot analysis; format: cell-based; details: mcf7, 48 h; how it was run: as §4
MDA-MB-468 [11] = assay: Effect on HSP90 level in human MDA-MB-468 cells at 1.5 times IC50 measured after 48 hrs by western blot analysis; format: cell-based; details: mda-mb-468, 48 h; how it was run: as §4
MDA-MB-468 [12] = assay: Cell cycle arrest in human MDA-MB-468 cells at 10 uM measured after 48 hrs by propidium iodide staining-based FACS analysis; format: functional; how it was run: as §3
[13] = target: T1, Heat shock protein HSP90 (Homo sapiens); assay: Inhibition of HSP90 in human MCF-7 cells assessed as ER-alpha protein degradation at 1.5 times IC50 measured after 48 hrs by western blot analysis
MDA-MB-468 [14] = assay: Induction of apoptosis in human MDA-MB-468 cells at 2 uM measured after 48 hrs by Annexin V-FITC/propidium iodide staining-based flow cytometry; format: functional, cell-based
How it was run: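 Cells incubated 24 h at 37 °C, 5% CO2, then given compounds in DMSO (1% final) for 48 h. Floating and trypsinized adherent cells pooled, PBS-washed, stained with annexin V-FITC plus propidium iodide in binding buffer, 15 min on ice in the dark. Flow cytometry, ≥10 000 events per sample; annexin V-positive cells scored as apoptotic.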

MDA-MB-468 [15] = assay: Effect on cell cycle distribution in human MDA-MB-468 cells assessed as accumulation at G2/M-phase at 2 uM measured after 48 hrs by propidium iodide staining-based flow cytometry; format: functional; how it was run: as §3
MCF7 [16] = assay: Antiproliferative activity against human MCF7 cells measured after 5 days by MTS assay; format: functional, cell-based; details: MCF7, 120 h
MDA-MB-468 [17] = assay: Induction of apoptosis in human MDA-MB-468 cells assessed as mortality at 15 uM measured after 48 hrs by Annexin V-FITC/propidium iodide staining-based flow cytometry; format: functional; details: MDA-MB-468, 48 h; how it was run: as §2
MDA-MB-468 [18] = assay: Effect on cell cycle in human MDA-MB-468 cells assessed as accumulation at subG1-phase at 15 uM measured after 48 hrs by propidium iodide staining-based FACS analysis; format: functional; how it was run: as §3
[19] = target: T1, Heat shock protein HSP90 (Homo sapiens); assay: Inhibition of HSP90 in human MCF7 cells assessed as induction of prosurvival heat shock response at 1.5 times IC50 measured after 48 hrs by Western blot analysis; format: cell-based; how it was run: as §4
MDA-MB-468 [20] = assay: Cell cycle arrest in human MDA-MB-468 cells at 15 uM measured after 48 hrs by propidium iodide staining-based FACS analysis; format: functional; how it was run: as §3

Compound: COc1ccc(C(=O)Nc2cc3cnc(N4CCN(CCO)CC4)cc3n(C)c2=O)cc1
IC50 (MDA-MB-468 [1]): 10.5 µM
IC50 (MCF7 [2]): 8.59 µM
mortality at 10 µM (MDA-MB-468 [3]): 40%
Activity (MDA-MB-468 [4]): Active
inhibition [5]: Active
inhibition [6]: Active
Activity (MCF7 [7]): Non-toxic
inhibition [8]: Active
Activity (MDA-MB-468 [9]): Non-toxic
Activity (MCF7 [10]): Non-toxic
Activity (MDA-MB-468 [11]): Non-toxic
Activity (MDA-MB-468 [12]): inactive
inhibition [13]: Active

IC50 (MDA-MB-468 [1]): 1.96 µM
IC50 (MCF7 [2]): 4.85 µM
inhibition [5]: Active
inhibition [6]: Active
inhibition [8]: Active
inhibition [13]: Active
Compound: Cn1c(=O)c(NC(=O)c2cccc(-c3ccccc3)c2)cc2cnc(NCCN3CCOCC3)cc21
Activity (MDA-MB-468 [14]): inactive
Activity (MDA-MB-468 [15]): Active
Activity (MCF7 [7]): Non-toxic
Activity (MDA-MB-468 [9]): Non-toxic
Activity (MCF7 [10]): Non-toxic
Activity (MDA-MB-468 [11]): Non-toxic

IC50 (MDA-MB-468 [1]): > 100 µM
IC50 (MCF7 [2]): > 100 µM
Compound: Cn1c(=O)c(NC(=O)/C=C/c2ccccc2)cc2cnc(NCCN3CCOCC3)cc21

IC50 (MDA-MB-468 [1]): 15.6 µM
IC50 (MCF7 [2]): 21.5 µM
Compound: COc1cc(C(=O)Nc2cc3cnc(NCCN(C)C)cc3n(C)c2=O)cc(OC)c1OC

IC50 (MDA-MB-468 [1]): > 100 µM
IC50 (MCF7 [2]): 48.6 µM
Compound: COc1cc(C(=O)Nc2cc3cnc(NCCN4CCOCC4)cc3n(C)c2=O)cc(OC)c1OC

IC50 (MDA-MB-468 [1]): 17.4 µM
IC50 (MCF7 [2]): 43.2 µM
Compound: COc1cccc(C(=O)Nc2cc3cnc(NCCN(C)C)cc3n(C)c2=O)c1

IC50 (MDA-MB-468 [1]): > 100 µM
IC50 (MCF7 [2]): > 100 µM
Compound: Cn1c(=O)c(NC(=O)c2ccccc2)cc2cnc(NCCN3CCOCC3)cc21

IC50 (MDA-MB-468 [1]): > 100 µM
IC50 (MCF7 [2]): > 100 µM
Compound: Cn1c(=O)c(NC(=O)c2cc3ccccc3s2)cc2cnc(NCCN3CCOCC3)cc21

IC50 (MDA-MB-468 [1]): > 100 µM
IC50 (MCF7 [2]): > 100 µM
Compound: Cn1c(=O)c(NC(=O)c2ccc(O)cc2)cc2cnc(NCCN3CCOCC3)cc21

IC50 (MDA-MB-468 [1]): > 100 µM
IC50 (MCF7 [2]): 6.35 µM
Compound: Cn1c(=O)c(NC(=O)c2ccc(Cl)cc2)cc2cnc(NCCN3CCOCC3)cc21

IC50 (MDA-MB-468 [1]): 1.57 µM
IC50 (MCF7 [2]): 0.029 µM
IC50 (MCF7 [16]): 0.005 µM
Compound: C=CCNC1=C2C[C@@H](C)C[C@H](OC)[C@H](O)[C@@H](C)/C=C(\C)[C@H](OC(N)=O)[C@@H](OC)/C=C\C=C(/C)C(=O)NC(=CC1=O)C2=O [TANESPIMYCIN]
Activity (MDA-MB-468 [15]): Active

IC50 (MDA-MB-468 [1]): 15.7 µM
IC50 (MCF7 [2]): 37.3 µM
Compound: COc1ccc(C(=O)Nc2cc3cnc(NCCN(C)C)cc3n(C)c2=O)cc1

IC50 (MDA-MB-468 [1]): > 100 µM
IC50 (MCF7 [2]): > 100 µM
Compound: COc1cccc(C(=O)Nc2cc3cnc(NCCN4CCOCC4)cc3n(C)c2=O)c1

Compound: Cn1c(=O)c(NC(=O)c2cccc(-c3ccccc3)c2)cc2cnc(N3CCN(CCO)CC3)cc21
IC50 (MDA-MB-468 [1]): 14.7 µM
IC50 (MCF7 [2]): 15.2 µM
mortality at 15 µM (MDA-MB-468 [17]): 80%
Activity (MDA-MB-468 [18]): Active
inhibition [19]: Active
inhibition [5]: Active
inhibition [6]: Active
Activity (MCF7 [7]): Non-toxic
inhibition [8]: Active
Activity (MDA-MB-468 [9]): Non-toxic
Activity (MCF7 [10]): Toxic
Activity (MDA-MB-468 [11]): Toxic
Activity (MDA-MB-468 [20]): inactive
inhibition [13]: Active

IC50 (MDA-MB-468 [1]): 12.1 µM
IC50 (MCF7 [2]): 27.4 µM
Compound: CN(C)CCNc1cc2c(cn1)cc(NC(=O)/C=C/c1ccccc1)c(=O)n2C
